PLAP act – human PLAP activation. P05187. purified PLAP enzyme, luminescent substrate read-out; stronger effect = higher value. activation fold at 20 µM. 96,000 tested, 1.2% active. AID 696; in the data active = activation fold above about 2
tolC growth inh – E. coli tolC mutant growth inhibition; E. coli BW25113 tolC mutant growth, OD615; growth inhibition, % at 10 µM (by protocol); 65,000 tested, 2.2% active; AID 573;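 active = growth inhibition at or above a cutoff equal to the mean over every tested compound plus 3 SD, cut at about 60% in these data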;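 note: growth measured after 20 h incubation at 37 °C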
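Signal: optical density read at 615 nm; Assay system: E. coli ΔtolC::kan strain BW25113; Times: 20 h incubation with compound, 37 °C; Dosing: 10 µM final, single dose.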
Ecoli WT expand – growth inhibitors of E. coli BW25113 wild type; OD600 absorbance; growth inhibition, % at 100 µM; 98,000 tested, 0.15% active; AID 710;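 active = growth inhibition above about 50% at one test dose, limit read from the data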;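 note: growth measured after 20 h incubation at 37 °C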
PostGolgi yeast – growth inhibition of a yeast mutant, post-Golgi transport screen; inhibition, % at 10 µM; AID 739; post-Golgi transport phenotypic cell assay; 98,000 tested, 0.9% active;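 note: yeast cells grown in 1536-well plates; yeast grown about 18 h at 30C before absorbance read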
HePTP inhibitor – human HePTP phosphatase inhibition; inhibition, % at 20 µM; P35236; AID 521; 110,000 tested, 0.64% active; recombinant HePTP phosphatase activity, OD absorbance; in the data active = inhibition above about 50%;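 note: plate controls were vehicle for no effect and reference inhibitor for full effect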
Target sequence (P35236 whole entry, looked up): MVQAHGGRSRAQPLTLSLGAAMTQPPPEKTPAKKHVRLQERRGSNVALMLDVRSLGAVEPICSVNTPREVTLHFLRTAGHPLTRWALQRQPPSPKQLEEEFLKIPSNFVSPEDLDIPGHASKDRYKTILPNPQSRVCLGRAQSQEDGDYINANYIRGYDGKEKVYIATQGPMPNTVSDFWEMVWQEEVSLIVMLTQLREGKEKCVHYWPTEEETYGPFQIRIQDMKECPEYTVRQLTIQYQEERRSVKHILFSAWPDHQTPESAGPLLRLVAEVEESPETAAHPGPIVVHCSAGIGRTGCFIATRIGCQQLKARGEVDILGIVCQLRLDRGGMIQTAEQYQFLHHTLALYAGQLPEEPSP
PostGolgi ctrl – yeast control strain growth, post-Golgi counter-screen; efflux-deficient yeast background strain, growth absorbance A615, 16 h; inhibition, % at 10 µM; 98,000 tested, 5% active
* hit, by the source's call; · = not tested or not shown. Only some compounds are listed: those with a hit (about 5.4% of all), similar ones and a draw of the others. Cut-off read from the data, not from the text of the source, unless noted: active = inhibition above about 30%; inactive = the rest.

SMILES	PLAP act	tolC growth inh	Ecoli WT expand	PostGolgi yeast	HePTP inhibitor	PostGolgi ctrl
COCCNC(=O)C1CCN(S(=O)(=O)N2CCC3(CC2)OCCO3)CC1	1.1	-18	-1	1	1	10
C/C(=N\O)c1ccc2c3ccccc3n(C)c2c1	0.9	16	1	-4	-21	31*
CC(C)(C)c1ccc(CN(Cc2ccccc2)C(c2ccccn2)c2nnnn2C(C)(C)C)cc1 (stereo unspecified)	1.3	·	-12	8	·	22
COc1ccc(-c2nc3c(c(=O)[nH]c(=O)n3Cc3ccccc3)n2C)cc1	1.3	·	1	5	·	2
O=C(Nc1nc(-c2ccccc2)cs1)C1CCCCN1S(=O)(=O)c1ccccc1 (stereo unspecified)	0.9	21	-9	-7	-3	35*
COc1ccc(NC(=O)CN(c2ccc(C)cc2)S(=O)(=O)c2ccc(SC)cc2)cc1OC	·	·	·	·	2	·
Cc1cc(NC(=O)CCC(=O)N(c2ccc(F)cc2)C2(C(=O)NC3CCCCC3)CCCC2)no1	1.6	31	9	6	8	39*
COc1cc(/C=C2/SC(=S)NC2=O)ccc1OS(=O)(=O)c1ccccc1[N+](=O)[O-]	·	·	·	·	59*	·
COc1ccccc1OCC(=O)N(Cc1nc(-c2ccccc2)no1)C1CCCCC1	1.5	62*	-16	-9	11	26
COC(=O)c1nnn(-c2nonc2N)c1CSc1nc2ccccc2s1	1.1	10	0	5	11	60*
Cc1ccc2cc(CN(Cc3ccc(F)cc3)Cc3nnnn3C3CCCC3)c(=O)[nH]c2c1	1.6	66*	-12	1	4	41*
FC(F)(F)c1cc(C(F)(F)F)c2ccc(Oc3ccccc3)nc2n1	1.1	·	-6	13	·	1
COc1ccccc1OCc1nc2ccccc2[nH]1	1	7	20	-3	7	-6
CCc1ccc(/C=N/NC(=O)c2cc(-c3ccccc3OC)nc3ccccc23)s1	1.6	·	-12	9	·	75*
COc1cccc(C2C(C#N)=C(N)SC(N)=C2C#N)c1	·	·	·	·	-2	·
CCc1c(C)sc2nc(C(C)C)nc(SCC(=O)N3CCc4ccccc4C3)c12	1.3	·	-21	0	·	31*
O=c1[nH]cnc2c1nc(SCc1ccccc1)n2C1OC(CO)C(O)C1O (stereo unspecified)	1.2	-23	2	6	2	8
N=c1c2c(-c3ccccc3)c(-c3ccccc3)n(Cc3ccco3)c2ncn1Cc1ccco1	1.2	64*	18	91*	8	48*
CCOC(=O)n1c(=O)n(Cc2ccc(Cl)c(Cl)c2)c2ccccc21	1.2	·	-11	0	·	66*
Cc1nc(SCC(=O)c2ccc(F)cc2)n[nH]1	2.3*	-9	7	-2	1	-2
O=c1cc(N2CCCCC2)c(-c2ccccc2)nn1Cc1cccc(Cl)c1	0.9	·	-11	-4	·	31*
Cc1ccc(CN2CCN(/N=C\c3cc(Br)ccc3O)CC2)cc1	·	·	·	·	-1	·
CCOC(=O)c1c(-c2ccccc2)nc2ccccn12	0.8	·	6	5	·	12
CC(=O)OCC1=C(C(=O)O)N2C(=O)[C@@H](NC(=O)Cc3cccs3)[C@H]2SC1	·	100*	·	·	·	·
COC(=O)C1=C(N)Oc2cc(C)n(C)c(=O)c2C1c1ccc(Cl)c(Cl)c1 (stereo unspecified)	1.1	-12	-2	2	9	46*
SMILES	PLAP act	tolC growth inh	Ecoli WT expand	PostGolgi yeast	HePTP inhibitor	PostGolgi ctrl
Cc1ccc(N=c2oc3cc(O)ccc3cc2C(N)=O)cc1	1.3	18	-2	30*	4	58*
Cc1ccc(C)c(OCCOCCN2CCOCC2)c1	1.4	-5	6	2	-5	-1
CCCc1cc(=O)oc2cc(Oc3ncccn3)ccc12	1.3	-5	1	-2	8	5
O=C(NC(=S)Nc1ccc(Cl)cn1)C(c1ccccc1)c1ccccc1	0.9	·	-1	30	·	34*
COc1cccc(NC(=O)c2sc(-c3ccccc3)nc2C)c1	·	·	·	·	7	·
CC1CCN(C(=O)c2ccccc2NC(=O)c2ccco2)CC1	·	·	·	·	103*	·
CCC(=O)NCCn1ccc2ccccc21	1	·	4	12	·	2
O=C1N(Cc2ccccc2)CCCC12CCCN(Cc1ccccc1)C2=O	1.5	-2	6	6	7	2
Cn1c(NC(=O)c2cccs2)c(-c2cccs2)c(=O)c2ccccc21	0.9	-19	-10	4	0	32*
CC(C)(C)c1ccc(-c2n[nH]c(=S)n2C2CCCC2)cc1	1.1	·	-10	-6	·	59*
COc1cc(N)c(Cl)cc1NC(=O)c1ccccc1	0.9	-5	3	8	4	39*
CCC(C)(C)NC(=O)CN(C(=O)CCC(=O)Nc1ccccn1)c1ccc(F)c(Cl)c1	1.8	·	2	41*	·	1
O=C(COc1ccc2ccccc2c1)Nc1ccc(Cl)cc1Cl	·	·	·	·	4	·
ON=Cc1cccn1-c1ccccc1	1	-7	11	30*	5	-1
CC(=O)Nc1ccc(S(=O)(=O)N2CCCCC2c2cccnc2)cc1 (stereo unspecified)	0.7	6	5	1	-2	35*
COc1cccc(C(=O)OCC(=O)c2ccc(Cl)cc2)c1	·	·	·	·	1	·
COc1ccc(-c2nc3c(c(=O)[nH]c(=O)n3Cc3ccccc3)n2Cc2ccccc2)cc1	1.6	·	-8	-1	·	35*
COC(=O)C1=C(C)NC(C)=C(C(=O)OC)C1c1cn(-c2ccccc2)nc1-c1ccco1	1.3	52	-5	25	-6	69*
O=C1N=C(N2CCN(c3cccc4ccccc34)CC2)S/C1=C/c1cccs1	1.2	·	-8	-5	·	37*
Cc1cccc(OCCNc2cc(N3CCOCC3)ccc2[N+](=O)[O-])c1	0.9	·	-5	-3	·	66*
Cc1nn(Cc2cccc(C(=O)NC3CCCCC3)c2)c(C)c1Cl	1.3	·	4	15	·	22
O=C(Nc1ccc2c(c1)OCCO2)c1cc2sccc2n1Cc1ccc(F)cc1	0.7	·	-24	-5	·	53*
O=C1CCCC2=C1C(c1ccsc1)CC(=O)N2c1nnc(SCc2ccccc2)s1 (stereo unspecified)	1.3	·	-10	4	·	37*
COc1cccc(NC(=O)CN(c2ccc(Br)cc2)S(C)(=O)=O)c1	·	·	·	·	4	·
O=C(NCc1cccs1)C1CCCN(S(=O)(=O)c2ccc3c(c2)OCO3)C1 (stereo unspecified)	1	5	1	3	6	18
O=C(CSc1nnnn1-c1ccccc1)Nc1ccc(Br)cc1	·	·	·	·	1	·
Cc1cc(C)c(C(=O)/C(=C/c2ccc(I)cc2)c2ccccc2)c(=O)[nH]1	·	·	·	·	0	·
O=C1CC(c2ccco2)CC(O)=C1C=Nc1ccc(Br)cc1 (stereo unspecified)	0.7	·	-3	-3	·	1
CC(C)n1c(N2CCN(CC(=O)NCc3cccs3)CC2)nc2ccccc21	2*	5	-4	14	5	4
CCCCCCn1c(=O)c(-c2ccccc2)c(O)c2ccccc21	1.5	·	-1	-5	·	38*

Source: PubChem BioAssay
